From PubChem
Compounds with a hit are over-represented: about 2% of the library has one in this group of screens.
Xi reactivation: activators of X-chromosome reactivation in mouse fibroblasts; XiGFP mouse fibroblasts, % GFP-positive cells imaging, 3 d; cells co-treated with 5-aza-dC sensitizer; scaled so ellipticine positive control = 100%; activation, % at 7.58 µM; 360,000 compounds, 0.055% hits; AID 743238;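 active means mean normalized replicate activation at least 10% and every replicate at or above 10%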;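 further: 0% = median of on-plate neutral control wells and 100% = ellipticine 6 µM median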
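Assay system: SV40-immortalized XiGFP fibroblast cells, line 68-5-11; buffer or medium: DMEM plus 5-aza-dC sensitizer; compound: one concentration, pinned; timing: compounds 3 days, fix/stain 15 min at room temperature; benchmarks: positive control ellipticine, 6 µM final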
DENV2 CPE: inhibitors of DENV2 cytopathic effect | 350,000 compounds, 1.7% hits | CPE inhibition, % at 9.99 µM | AID 651640 | DENV2-infected cells, cytopathic effect rescue, plate reader; in the data active means CPE inhibition above about 20%, passing the limit was not always enough; tested in BHK-21 cells;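 further: 0% = median of neutral control wells and 100% = median of positive control wells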
E-selectin induc: E-selectin induction on HUVECs; P16581; activation, % at 7.58 µM; 260,000 compounds, 0.37% hits; HUVEC E-selectin immunofluorescence imaging; normalized: neutral wells 0, TNF-alpha wells 100;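 active means mean E-selectin-positive cell signal at least 10% of the positive control, reached in at least 60% of replicates, without over 20% cell loss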
Target sequence (P16581 whole entry, looked up): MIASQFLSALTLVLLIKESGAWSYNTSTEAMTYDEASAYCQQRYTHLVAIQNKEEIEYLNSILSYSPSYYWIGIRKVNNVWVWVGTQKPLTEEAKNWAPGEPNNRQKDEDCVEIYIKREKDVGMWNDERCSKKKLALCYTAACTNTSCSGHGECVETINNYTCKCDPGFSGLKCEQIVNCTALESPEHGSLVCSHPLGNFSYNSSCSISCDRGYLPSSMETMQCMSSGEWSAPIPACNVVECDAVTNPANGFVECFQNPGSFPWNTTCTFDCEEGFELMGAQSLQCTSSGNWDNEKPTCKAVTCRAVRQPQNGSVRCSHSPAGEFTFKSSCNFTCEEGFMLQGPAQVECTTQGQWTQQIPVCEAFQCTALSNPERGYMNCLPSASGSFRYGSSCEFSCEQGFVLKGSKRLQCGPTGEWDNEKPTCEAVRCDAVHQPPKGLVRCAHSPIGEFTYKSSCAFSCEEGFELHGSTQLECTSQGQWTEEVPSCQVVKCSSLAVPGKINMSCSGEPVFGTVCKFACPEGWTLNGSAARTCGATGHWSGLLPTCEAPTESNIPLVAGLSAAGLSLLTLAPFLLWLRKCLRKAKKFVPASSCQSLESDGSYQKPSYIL
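Assay system: HUVEC primary endothelial cells. Input: 3,000 HUVEC seeded per well. Doses: one compound dose added by pin transfer. Read-out basis: % PE-positive cells. Benchmarks: TNF-alpha high, DMSO low. Detection: immunofluorescence imaging. Buffer or medium: EGM-2, gelatin.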
S100A4 MyoIIA: S100A4-myosin IIA interaction inhibition; P26447; S100A4/TAMRA-MyoIIA peptide fluorescence polarization; inhibition, % at 10.7 µM; 360,000 compounds, 0.14% hits; AID 652163;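 active means mean inhibition of at least 70% across replicates, with every replicate also reaching that level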
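incubation = readout 5 min after mixing, signal stable up to 60 min | system = S100A4 monomer protein | buffer or medium = HEPES pH 7.2 with CaCl2, KCl, NaCl, DTT, Triton | benchmarks = neutral control DMSO, positive control TFP | also added = fluorescent myosin IIA peptide, 5 nM | compound dosing = one concentration per compound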
Active calls of the source: *; ! = not confirmed by another sample.

Results for Cc1ccc(S(=O)(=O)N(C)C[C@H]2OCCCC[C@H](C)Oc3ccc(NS(=O)(=O)c4c(C)noc4C)cc3C(=O)N([C@H](C)CO)C[C@H]2C)cc1 ?
Xi reactivation: 3.4; DENV2 CPE: 14.6; S100A4 MyoIIA: -13.8

What do the screens show for `Cc1ccc(C(=O)NCC(=O)Nc2ccncc2)cc1`?
Xi reactivation: 0.2; DENV2 CPE: 4.6; E-selectin induc: 0.6; S100A4 MyoIIA: -4.4

How did C[C@@H]1CN([C@H](C)CO)C(=O)Cc2cc(NC(=O)Nc3ccc(C(F)(F)F)cc3)ccc2O[C@H]1CN(C)Cc1ccc2c(c1)OCO2 do in these assays?
Xi reactivation: 0.1; DENV2 CPE: inconclusive; E-selectin induc: 0.1; S100A4 MyoIIA: 100.6*

What do the screens show for `C[C@@H]1CN([C@H](C)CO)C(=O)Cc2cc(NS(=O)(=O)c3ccccc3)ccc2O[C@H]1CN(C)S(C)(=O)=O`?
Xi reactivation: 0.0; DENV2 CPE: -4.5; E-selectin induc: 0.4; S100A4 MyoIIA: -4.7

How did CC(C)C[C@@H](CN1CCC[C@@H]1CN1C(=S)NC[C@@H]1Cc1ccc(O)cc1)N1C[C@H](Cc2ccc(O)cc2)N(CC2CCCCCC2)C1=S do in these assays?
Xi reactivation: 0.4; DENV2 CPE: -5.5; E-selectin induc: -2.3; S100A4 MyoIIA: 1.7

Results for C[C@H]1CN=C(Nc2ccccc2)N1CCCC1CCCC1 ?
Xi reactivation: 0.0; DENV2 CPE: 58.3*; E-selectin induc: 0.0; S100A4 MyoIIA: -4.9

What do the screens show for `c1ccc(-c2ccc3nncn3c2)cc1`?
Xi reactivation: -0.3; DENV2 CPE: -5.4; E-selectin induc: 0.0; S100A4 MyoIIA: -3.0

Results for CC(=O)N/N=C(\C)CC(=O)NC(C)(C)C ?
Xi reactivation: 0.0; DENV2 CPE: -3.2; S100A4 MyoIIA: -6.1

What do the screens show for `CCC(=O)N1[C@H](CO)[C@H](c2ccccc2)C12CN(C(=O)Nc1ccccc1F)C2`?
Xi reactivation: 0.0; DENV2 CPE: 27.1*; E-selectin induc: 0.1; S100A4 MyoIIA: -15.6

How did Cc1cc(C)cc(NC(=O)c2oc3ccccc3c2COc2ccccc2)c1 do in these assays?
Xi reactivation: 0.0

What do the screens show for `COC(=O)[C@@]12CCCN1[C@H](c1ccc(-c3ccccc3)cc1)[C@@H]1C(=O)N(C)C(=O)[C@@H]12`?
Xi reactivation: -0.3; DENV2 CPE: 65.5*; E-selectin induc: 0.0; S100A4 MyoIIA: -7.5

Results for Cc1sc2nc(CSc3ccccc3)nc(N3CCN(C)CC3)c2c1C ?
Xi reactivation: 0.0; E-selectin induc: 0.3

What do the screens show for `Cc1c(-c2nc(-c3ccc(C(C)(C)C)cc3)no2)n(C)oc1=O`?
Xi reactivation: 0.0; DENV2 CPE: 2.0; E-selectin induc: 7.9; S100A4 MyoIIA: -3.0

What do the screens show for `CCCCc1cn(C[C@H]2CC[C@@H]([C@@H]3CC[C@H](Cn4cc(CCCC)nn4)O3)O2)nn1`?
Xi reactivation: 0.0; DENV2 CPE: -1.6; E-selectin induc: 0.0; S100A4 MyoIIA: -1.7

Results for COc1cc(/C=C/C(=O)Nc2nnc(CC(C)C)s2)cc(OC)c1OC ?
Xi reactivation: 0.0; DENV2 CPE: 5.1; E-selectin induc: 4.2; S100A4 MyoIIA: 7.9

Results for CCOC(=O)[C@]12CCCC=C1N(CCc1ccc(OC)c(OC)c1)C(=O)[C@H](CC(=O)NCCCN1CCCC1=O)C2 ?
Xi reactivation: 0.1; DENV2 CPE: -2.5; E-selectin induc: -0.3; S100A4 MyoIIA: -4.4

What do the screens show for `Cc1noc(C)c1NC(=O)Nc1ccc2c(c1)C(=O)N([C@@H](C)CO)C[C@@H](C)[C@@H](CN(C)Cc1ccccc1)OCCCC[C@@H](C)O2`?
Xi reactivation: 0.4; DENV2 CPE: 88.8*; E-selectin induc: -0.2; S100A4 MyoIIA: -4.0

How did C/C=C/c1cnc2c(c1)C(=O)N([C@H](C)CO)C[C@H](C)[C@H](CN(C)Cc1ccc(F)cc1)O2 do in these assays?
Xi reactivation: -0.2; DENV2 CPE: 2.6; E-selectin induc: -2.8; S100A4 MyoIIA: 5.2

Results for O=C(CCCCCNC(=O)c1ccccc1Br)N=Nc1c(O)[nH]c2ccccc12 ?
Xi reactivation: 0.0; DENV2 CPE: 0.4; E-selectin induc: 88.1*; S100A4 MyoIIA: 1.7

Results for COc1ccccc1CC(Cc1nc2ccccc2[nH]1)c1nc2ccccc2[nH]1 (stereo not drawn) ?
Xi reactivation: 0.0; DENV2 CPE: -1.9; E-selectin induc: 176.0*; S100A4 MyoIIA: 1.3

What do the screens show for `C#CCN(C[C@@H]1[C@@H](OC(=O)Nc2cccs2)[C@@H](OC(=O)Nc2cccs2)C[C@H](C(=O)OC)[C@@H]1C(=O)OC)S(=O)(=O)c1ccc(C)cc1`?
Xi reactivation: 0.2; DENV2 CPE: 19.5; E-selectin induc: -0.1; S100A4 MyoIIA: -2.0

What do the screens show for `CNC(=O)C[C@H]1CC[C@H]2[C@@H](COc3ccc(NC(=O)c4ccc(F)c(F)c4)cc3C(=O)N2C)O1`?
Xi reactivation: 1.5; DENV2 CPE: 52.1*; E-selectin induc: 0.2; S100A4 MyoIIA: 1.6

What do the screens show for `Cc1noc(C)c1S(=O)(=O)N(C)C[C@@H]1OCCCC[C@@H](C)Oc2ccc(NS(=O)(=O)c3ccc(Cl)cc3)cc2C(=O)N([C@H](C)CO)C[C@H]1C`?
Xi reactivation: -0.8; DENV2 CPE: 30.8*; E-selectin induc: -0.5; S100A4 MyoIIA: -3.3
